Active and inactive are the calls of the source. The rule behind the calls is not given here.
Key:
[1] = test system: Root; assay: Drug metabolism in Echinochloa crus-galli (barnyard grass) root assessed as transformation to genistein at 20 uM after 14 days measured per gm of dry weight by LC-MS analysis; format: ADME; details: 336 h
How it was run: (§1)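 Pregerminated seeds, 14 per container, transplanted onto 0.5% agar medium containing biochanin A. Grown at 24 ± 1 °C under a 16 h light/8 h dark photoperiod and harvested 14 days after transplanting. Roots and shoots collected separately, blotted, washed twice, then freeze-dried. Tissue extracted by ASE at 40 °C and analysed by LC-ESI-MS against commercial standards. Two replicates per treatment.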

[2] = test system: Root; assay: Drug metabolism in Geranium molle root assessed as transformation to genistein at 400 uM after 14 days measured per gm of dry weight by LC-MS analysis; format: ADME; details: 336 h; how it was run: as §1
[3] = test system: Shoot; assay: Drug uptake in Geranium molle shoot at 20 uM after 14 days measured per gm of dry weight by LC-MS analysis; format: ADME; details: 336 h
How it was run: (§2)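 Pregerminated seeds (14 per container) were grown on 20 mL 0.5% agar medium containing biochanin A, at 24 ± 1 °C with a 16 h light/8 h dark cycle. There were two replicates per treatment: 14 containers for S. noctiflora, 9 for G. molle and E. crus-galli. At 14 days, roots and shoots were harvested separately, washed, blotted and freeze-dried. Extraction was ASE at 40 °C, 1600 psi, 3 cycles. Analysis was LC-ESI-MS SIM against standards.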

[4] = test system: Shoot; assay: Drug metabolism in Geranium molle shoot assessed as transformation to dihydrobiochanin A at 400 uM after 14 days measured per gm of dry weight by LC-MS analysis; format: ADME; details: 336 h; how it was run: as §1
[5] = test system: Root; assay: Drug metabolism in Silene noctiflora root assessed as transformation to genistein at 400 uM after 14 days measured per gm of dry weight by LC-MS analysis; format: ADME; details: 336 h; how it was run: as §1
[6] = test system: Shoot; assay: Drug metabolism in Echinochloa crus-galli (barnyard grass) shoot assessed as transformation to pratensein at 20 uM after 14 days measured per gm of dry weight by LC-MS analysis; format: ADME; details: 336 h; how it was run: as §1
[7] = test system: Shoot; assay: Drug uptake in Silene noctiflora shoot at 400 uM after 14 days measured per gm of dry weight by LC-MS analysis; format: ADME; details: 336 h; how it was run: as §2
[8] = test system: Root; assay: Drug metabolism in Geranium molle root assessed as transformation to dihydrobiochanin A at 20 uM after 14 days measured per gm of dry weight by LC-MS analysis; format: ADME; details: 336 h; how it was run: as §1
[9] = test system: Root; assay: Drug metabolism in Echinochloa crus-galli (barnyard grass) root assessed as transformation to pratensein at 20 uM after 14 days measured per gm of dry weight by LC-MS analysis; format: ADME; details: 336 h; how it was run: as §1
[10] = test system: Shoot; assay: Drug metabolism in Silene noctiflora shoot assessed as transformation to sissotrin at 20 uM after 14 days measured per gm of dry weight by LC-MS analysis; format: ADME; details: 336 h; how it was run: as §2
[11] = test system: Root; assay: Drug metabolism in Geranium molle root assessed as transformation to genistein at 20 uM after 14 days measured per gm of dry weight by LC-MS analysis; format: ADME; details: 336 h; how it was run: as §1
[12] = test system: Shoot; assay: Drug metabolism in Echinochloa crus-galli (barnyard grass) shoot assessed as transformation to dihydrobiochanin A at 20 uM after 14 days measured per gm of dry weight by LC-MS analysis; format: ADME; details: 336 h; how it was run: as §1
[13] = test system: Shoot; assay: Drug metabolism in Silene noctiflora shoot assessed as transformation to dihydrobiochanin A at 400 uM after 14 days measured per gm of dry weight by LC-MS analysis; format: ADME; details: 336 h; how it was run: as §1
[14] = test system: Root; assay: Drug metabolism in Echinochloa crus-galli (barnyard grass) root assessed as transformation to genistein at 400 uM after 14 days measured per gm of dry weight by LC-MS analysis; format: ADME; details: 336 h; how it was run: as §1
[15] = test system: Shoot; assay: Drug uptake in Silene noctiflora shoot at 20 uM after 14 days measured per gm of dry weight by LC-MS analysis; format: ADME; details: 336 h; how it was run: as §2
[16] = test system: Shoot; assay: Drug metabolism in Geranium molle shoot assessed as transformation to pratensein at 20 uM after 14 days measured per gm of dry weight by LC-MS analysis; format: ADME; details: 336 h; how it was run: as §1
[17] = test system: Root; assay: Drug metabolism in Geranium molle root assessed as transformation to dihydrobiochanin A at 400 uM after 14 days measured per gm of dry weight by LC-MS analysis; format: ADME; details: 336 h; how it was run: as §1
[18] = test system: Root; assay: Drug metabolism in Geranium molle root assessed as transformation to p-coumaric acid at 20 uM after 14 days measured per gm of dry weight by LC-MS analysis; format: ADME; details: 336 h; how it was run: as §1
[19] = test system: Root; assay: Drug uptake in Silene noctiflora root at 400 uM after 14 days measured per gm of dry weight by LC-MS analysis; format: ADME; details: 336 h; how it was run: as §2
[20] = test system: Root; assay: Drug metabolism in Geranium molle root assessed as transformation to sissotrin at 20 uM after 14 days measured per gm of dry weight by LC-MS analysis; format: ADME; details: 336 h; how it was run: as §1
[21] = test system: Root; assay: Drug metabolism in Echinochloa crus-galli (barnyard grass) root assessed as transformation to p-coumaric acid at 400 uM after 14 days measured per gm of dry weight by LC-MS analysis; format: ADME; details: 336 h; how it was run: as §1
[22] = test system: Root; assay: Drug metabolism in Silene noctiflora root assessed as transformation to sissotrin at 20 uM after 14 days measured per gm of dry weight by LC-MS analysis; format: ADME; details: 336 h; how it was run: as §1
[23] = test system: Leaf; assay: Drug recovery in leaf of Secale cereale (rye) at 50 ng/g by LC-MS analysis
[24] = test system: Shoot; assay: Drug metabolism in Geranium molle shoot assessed as transformation to pratensein at 400 uM after 14 days measured per gm of dry weight by LC-MS analysis; format: ADME; details: 336 h; how it was run: as §1
[25] = test system: Shoot; assay: Drug metabolism in Echinochloa crus-galli (barnyard grass) shoot assessed as transformation to genistein at 400 uM after 14 days measured per gm of dry weight by LC-MS analysis; format: ADME; details: 336 h; how it was run: as §1
[26] = test system: Root; assay: Drug metabolism in Echinochloa crus-galli (barnyard grass) root assessed as transformation to sissotrin at 400 uM after 14 days measured per gm of dry weight by LC-MS analysis; format: ADME; details: 336 h; how it was run: as §1
[27] = test system: Root; assay: Drug metabolism in Geranium molle root assessed as transformation to p-coumaric acid at 400 uM after 14 days measured per gm of dry weight by LC-MS analysis; format: ADME; details: 336 h; how it was run: as §1
[28] = test system: Root; assay: Drug metabolism in Geranium molle root assessed as transformation to pratensein at 400 uM after 14 days measured per gm of dry weight by LC-MS analysis; format: ADME; details: 336 h; how it was run: as §1
[29] = test system: Echinochloa crus-galli; assay: Phytotoxicity against Echinochloa crus-galli (barnyard grass) assessed as root growth inhibition at 100 to 400 uM after 2 weeks by agar medium bioassay; format: functional, organism-based
How it was run: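 Agar bioassay with eight biochanin A doses (0–400 µM). Seeds were pregerminated 48 h at room temperature, then 10 seedlings were placed per Petri dish and grown 2 weeks at 24 ± 1 °C under a 16 h light/8 h dark cycle. […]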

[30] = test system: Shoot; assay: Drug uptake in Echinochloa crus-galli (barnyard grass) shoot at 400 uM after 14 days measured per gm of dry weight by LC-MS analysis; format: ADME; details: 336 h; how it was run: as §2
[31] = test system: Root; assay: Drug metabolism in Silene noctiflora root assessed as transformation to genistein at 20 uM after 14 days measured per gm of dry weight by LC-MS analysis; format: ADME; details: 336 h; how it was run: as §1
[32] = test system: Shoot; assay: Drug metabolism in Silene noctiflora shoot assessed as transformation to p-coumaric acid at 400 uM after 14 days measured per gm of dry weight by LC-MS analysis; format: ADME; details: 336 h; how it was run: as §1

Drug metabolism [1]: 0.07 µmol
Drug metabolism [2]: 0.08 µmol
Drug uptake [3]: 1 µmol
Drug metabolism [4]: 0.02 µmol
Drug metabolism [5]: 0.13 µmol
Drug metabolism [6]: 0.47 µmol
Drug uptake [7]: 1.11 µmol
Drug metabolism [8]: 0.38 µmol
Drug metabolism [9]: 0.38 µmol
Drug metabolism [10]: 2.36 µmol
Drug metabolism [11]: 0.05 µmol
Drug metabolism [12]: 0 µmol
Drug metabolism [13]: 0.02 µmol
Drug metabolism [14]: 0.12 µmol
Drug uptake [15]: 0.76 µmol
Drug metabolism [16]: 0.02 µmol
Drug metabolism [17]: 0.31 µmol
Drug metabolism [18]: 0.06 µmol
Drug uptake [19]: 4.54 µmol
Drug metabolism [20]: 36.06 µmol
Drug metabolism [21]: 0.11 µmol
Drug metabolism [22]: 1.72 µmol
Drug recovery [23]: 93%
Drug metabolism [24]: 0.05 µmol
Drug metabolism [25]: 0.2 µmol
Drug metabolism [26]: 1 µmol
Drug metabolism [27]: 0.05 µmol
Drug metabolism [28]: 0.32 µmol
Drug uptake [30]: 0.67 µmol
Drug metabolism [31]: 0.08 µmol
Drug metabolism [32]: 0.01 µmol
SMILES: COc1ccc(-c2coc3cc(O)cc(O)c3c2=O)cc1 [BIOCHANIN]
Activity [29]: inactive
